# Test results: ChEMBL document CHEMBL4024711, “Design, synthesis and biological evaluation of novel nitric oxide-donating protoberberine derivatives as antitumor agents” (Eur J Med Chem, 2017)
# Active and inactive are the calls of the source. The rule behind the calls is not given here.
# Tests used:
# [1] = test system: HCT-116; test: Cytotoxicity against human HCT116 cells after 72 hrs by MTT assay; format: functional, cell-based; settings: HCT-116, 72 h
# Summary of the method: (§1)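 MTT assay. Cells were plated and grown 24 h at 37 °C, 5% CO2, then exposed to compound in medium with 0.1% DMSO for 72 h. MTT (5 mg/mL in PBS) was added for 4 h and absorbance read at 490 nm. IC50 was taken from dose-response curves; at least three independent experiments.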
# [2] = test system: HL-60; test: Cytotoxicity against human HL60 cells after 72 hrs by MTT assay; format: functional, cell-based; settings: HL-60, 72 h; summary of the method: as §1
# [3] = test system: HepG2; test: Cytotoxicity against human HepG2 cells after 72 hrs by MTT assay; format: functional, cell-based; settings: HepG2, 72 h; summary of the method: as §1
# [4] = test system: SMMC-7721; test: Cytotoxicity against human SMMC7721 cells after 72 hrs by MTT assay; format: functional, cell-based; settings: SMMC-7721, 72 h; summary of the method: as §1
# [5] = test system: L02; test: Cytotoxicity against human LO2 cells after 72 hrs by MTT assay; format: cell-based; settings: L02, 72 h; summary of the method: as §1
# [6] = test system: HepG2; test: Disruption of mitochondrial membrane potential in human HepG2 cells assessed as intact mitochondrial membrane at 0.5 uM after 72 hrs by JC1 staining based flow cytometric method (reference value: 96.94%); format: functional
# Summary of the method: (§2)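 HepG2 cells were exposed to 0, 0.5, 1 or 2 μM for 72 h, washed in PBS, and resuspended in JC-1 incubation buffer at 37 °C for 15 min. The fractions of cells with healthy or collapsed mitochondrial membrane potential were determined by flow cytometry.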
# [7] = test system: H22; test: Antitumor activity against […] H22 cells xenografted in ICR mouse assessed as tumor growth inhibition at 15 mg/kg, iv administered once daily for 21 days measured post last dose relative to control; format: functional; settings: 504 h, read-out: TGI
# [8] = test system: HepG2; test: Induction of apoptosis in human HepG2 cells assessed as early apoptotic cells at 1 uM after 72 hrs by Annexin V-APC/7-AAD staining based flow cytometric method (reference value: 2.06%); format: functional
# [9] = test system: HepG2; test: Induction of apoptosis in human HepG2 cells assessed as necrotic cells at 0.5 uM after 72 hrs by Annexin V-APC/7-AAD staining based flow cytometric method (reference value: 2.44%); format: functional
# [10] = test system: HepG2; test: Induction of apoptosis in human HepG2 cells assessed as early apoptotic cells at 0.5 uM after 72 hrs by Annexin V-APC/7-AAD staining based flow cytometric method (reference value: 2.06%); format: functional
# [11] = test system: Mus musculus; test: Toxicity in ICR mouse xenografted with […] cells assessed as body weight at 15 mg/kg, iv administered once daily for 21 days measured post last dose (reference value: 26 +/- 0.6 g); format: organism-based; settings: in vivo, 504 h
# [12] = test system: HepG2; test: Cell cycle arrest in human HepG2 cells assessed as accumulation at G1 phase at 2 uM after 72 hrs by propidium iodide staining based flow cytometric method (reference value: 56.77%); format: functional
# Summary of the method: (§3)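 HepG2 cells were seeded and grown 24 h at 37 °C, 5% CO2. They were then exposed to 0, 0.5, 1 or 2 μM for 72 h, fixed in 70% ethanol at 4 °C for 12 h, and stained with RNase A plus propidium iodide for 30 min. DNA content was measured by flow cytometry to give the cell-cycle phase distribution.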
# [13] = test system: H22; test: Antitumor activity against […] H22 cells xenografted in ICR mouse assessed as tumor weight at 30 mg/kg, iv administered once daily for 21 days measured post last dose (reference value: 4.38 +/- 0.16 g); format: functional
# [14] = test system: HepG2; test: Cell cycle arrest in human HepG2 cells assessed as accumulation at G1 phase at 1 uM after 72 hrs by propidium iodide staining based flow cytometric method (reference value: 56.77%); format: functional; summary of the method: as §3
# [15] = test system: HepG2; test: Disruption of mitochondrial membrane potential in human HepG2 cells assessed as collapse of the mitochondrial membrane potential at 2 uM after 72 hrs by JC1 staining based flow cytometric method (reference value: 3.05%); format: functional; summary of the method: as §2
# [16] = test system: HepG2; test: Cell cycle arrest in human HepG2 cells assessed as accumulation at G2 phase at 0.5 uM after 72 hrs by propidium iodide staining based flow cytometric method (reference value: 17.45%); format: functional; summary of the method: as §3
# [17] = test system: HepG2; test: Disruption of mitochondrial membrane potential in human HepG2 cells assessed as intact mitochondrial membrane at 1 uM after 72 hrs by JC1 staining based flow cytometric method (reference value: 96.94%); format: functional; summary of the method: as §2
# [18] = test system: HepG2; test: Induction of apoptosis in human HepG2 cells assessed as necrotic cells at 2 uM after 72 hrs by Annexin V-APC/7-AAD staining based flow cytometric method (reference value: 2.44%); format: functional
# [19] = test system: HepG2; test: Induction of apoptosis in human HepG2 cells assessed as late apoptotic cells at 1 uM after 72 hrs by Annexin V-APC/7-AAD staining based flow cytometric method (reference value: 0.51%); format: functional
# [20] = test system: HepG2; test: Induction of apoptosis in human HepG2 cells assessed as late apoptotic cells at 0.5 uM after 72 hrs by Annexin V-APC/7-AAD staining based flow cytometric method (reference value: 0.51%); format: functional
# [21] = test system: HepG2; test: Cell cycle arrest in human HepG2 cells assessed as accumulation at G1 phase at 0.5 uM after 72 hrs by propidium iodide staining based flow cytometric method (reference value: 56.77%); format: functional; summary of the method: as §3
# [22] = test system: HepG2; test: Induction of apoptosis in human HepG2 cells assessed as live cells at 0.5 uM after 72 hrs by Annexin V-APC/7-AAD staining based flow cytometric method (reference value: 94.99%); format: functional
# [23] = test system: HepG2; test: Disruption of mitochondrial membrane potential in human HepG2 cells assessed as intact mitochondrial membrane at 2 uM after 72 hrs by JC1 staining based flow cytometric method (reference value: 96.94%); format: functional; summary of the method: as §2
# [24] = test system: Mus musculus; test: Toxicity in ICR mouse xenografted with […] cells assessed as body weight at 30 mg/kg, iv administered once daily for 21 days measured post last dose (reference value: 26 +/- 0.6 g); format: organism-based; settings: in vivo, 504 h
# [25] = test system: HepG2; test: Induction of apoptosis in human HepG2 cells assessed as necrotic cells at 1 uM after 72 hrs by Annexin V-APC/7-AAD staining based flow cytometric method (reference value: 2.44%); format: functional
# [26] = test system: HepG2; test: Disruption of mitochondrial membrane potential in human HepG2 cells assessed as collapse of the mitochondrial membrane potential at 1 uM after 72 hrs by JC1 staining based flow cytometric method (reference value: 3.05%); format: functional; summary of the method: as §2
# [27] = test system: HepG2; test: Disruption of mitochondrial membrane potential in human HepG2 cells assessed as collapse of the mitochondrial membrane potential at 0.5 uM after 72 hrs by JC1 staining based flow cytometric method (reference value: 3.05%); format: functional; summary of the method: as §2
# [28] = test system: HepG2; test: Cytotoxicity against human HepG2 cells at 2 uM after 72 hrs by MTT assay; format: functional, cell-based
# Summary of the method: (§4)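 HepG2 cells were pretreated for 2 h with graded concentrations of carboxy-PTIO (an NO scavenger), or left unpretreated. They were then exposed to 2 μM compound for 72 h, and growth was assessed by MTT. Mean ± SD, n=3.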
# [29] = test system: H22; test: Antitumor activity against […] H22 cells xenografted in ICR mouse assessed as tumor weight at 15 mg/kg, iv administered once daily for 21 days measured post last dose (reference value: 4.38 +/- 0.16 g); format: functional
# [30] = test system: HepG2; test: Induction of apoptosis in human HepG2 cells assessed as live cells at 2 uM after 72 hrs by Annexin V-APC/7-AAD staining based flow cytometric method (reference value: 94.99%); format: functional
# [31] = test system: HepG2; test: Induction of apoptosis in human HepG2 cells assessed as live cells at 1 uM after 72 hrs by Annexin V-APC/7-AAD staining based flow cytometric method (reference value: 94.99%); format: functional
# [32] = Induction of NO release assessed as nitrite formation in PBS at 100 uM up to 300 mins by Griess assay
# Summary of the method: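 Compound at 100 μM was incubated at 37 °C in PBS, pH 7.4, containing 2% DMSO and 5.0 mM L-cysteine, in acellular or HepG2 cell lysates, and sampled over time. Samples were mixed with Griess reagent at 37 °C for 15 min and read at 540 nm. Nitrite was quantified against a sodium nitrite standard curve, in triplicate.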
# [33] = test system: HepG2; test: Cell cycle arrest in human HepG2 cells assessed as accumulation at S phase at 2 uM after 72 hrs by propidium iodide staining based flow cytometric method (reference value: 25.78%); format: functional; summary of the method: as §3
# [34] = test system: HepG2; test: Cell cycle arrest in human HepG2 cells assessed as accumulation at S phase at 1 uM after 72 hrs by propidium iodide staining based flow cytometric method (reference value: 25.78%); format: functional; summary of the method: as §3
# [35] = test system: H22; test: Antitumor activity against […] H22 cells xenografted in ICR mouse assessed as tumor growth inhibition at 30 mg/kg, iv administered once daily for 21 days measured post last dose relative to control; format: functional; settings: 504 h, read-out: TGI
# [36] = test system: HepG2; test: Induction of apoptosis in human HepG2 cells assessed as early apoptotic cells at 2 uM after 72 hrs by Annexin V-APC/7-AAD staining based flow cytometric method (reference value: 2.06%); format: functional
# [37] = test system: HepG2; test: Cell cycle arrest in human HepG2 cells assessed as accumulation at G2 phase at 1 uM after 72 hrs by propidium iodide staining based flow cytometric method (reference value: 17.45%); format: functional; summary of the method: as §3
# [38] = test system: HepG2; test: Cell cycle arrest in human HepG2 cells assessed as accumulation at G2 phase at 2 uM after 72 hrs by propidium iodide staining based flow cytometric method (reference value: 17.45%); format: functional; summary of the method: as §3
# [39] = test system: HepG2; test: Induction of apoptosis in human HepG2 cells assessed as late apoptotic cells at 2 uM after 72 hrs by Annexin V-APC/7-AAD staining based flow cytometric method (reference value: 0.51%); format: functional
# [40] = test system: HepG2; test: Cell cycle arrest in human HepG2 cells assessed as accumulation at S phase at 0.5 uM after 72 hrs by propidium iodide staining based flow cytometric method (reference value: 25.78%); format: functional; summary of the method: as §3
# [41] = test system: HepG2; test: Cytotoxicity against human HepG2 cells at 2 uM after 72 hrs in presence of NO scavenger PTIO by MTT assay; format: functional, cell-based; summary of the method: as §4
# [42] = test system: HepG2; test: Induction of apoptosis in human HepG2 cells after 72 hrs by Annexin V-APC/7-AAD staining based flow cytometric method; format: functional, cell-based
structure (smiles),measurement,setting,value
COc1ccc2cc3[n+](cc2c1OC)CCc1cc2c(cc1-3)OCO2 [BERBERINE CHLORIDE],IC50,[1],40 µM
same,IC50,[2],27.4 µM
same,IC50,[3],49 µM
same,IC50,[4],25.9 µM
same,IC50,[5],71.5 µM
COc1ccc2c(c1OCCCCCCCCO[N+](=O)[O-])CN1CCc3cc4c(cc3C1C2)OCO4 (configuration not stated),IC50,[3],> 100 µM
COc1ccc2cc3[n+](cc2c1OC(=O)CCCCCO[N+](=O)[O-])CCc1cc2c(cc1-3)OCO2,IC50,[3],> 100 µM
COc1cc2c(cc1OC)-c1cc3ccc(OC)c(OCCCCCCCCCCCCO[N+](=O)[O-])c3c[n+]1CC2,IC50,[3],2.55 µM
COc1cc2c(cc1OC)-c1c(Br)c3ccc(OC)c(OCCCCCCCCO[N+](=O)[O-])c3c[n+]1CC2.[Br-],Activity,[6],87.9%
same,inhibition in vivo at 15 mg/kg,[7],45.9%
same,Activity,[8],22.97%
same,IC50,[1],2.29 µM
same,Activity,[9],1.49%
same,IC50,[2],1.26 µM
same,IC50,[3],1.36 µM
same,Activity,[10],11.02%
same,Activity,[11],25.4 g
same,Activity,[12],34.32%
same,Activity,[13],1.64 g
same,Activity,[14],47.33%
same,Activity,[15],40.5%
same,Activity,[16],23.38%
same,Activity,[17],74.5%
same,Activity,[18],4.43%
same,Activity,[19],9.11%
same,Activity,[20],2.39%
same,Activity,[21],51.14%
same,Activity,[22],85.1%
same,Activity,[23],59.5%
same,Activity,[24],25.2 g
same,Activity,[25],4.32%
same,Activity,[26],25.5%
same,Activity,[27],12.1%
same,Activity,[28],Active
same,IC50,[4],1.21 µM
same,Activity,[29],2.37 g
same,Activity,[30],44.44%
same,Activity,[31],63.61%
same,Activity,[32],Active
same,Activity,[33],24.23%
same,Activity,[34],23.1%
same,inhibition in vivo at 30 mg/kg,[35],62.5%
same,Activity,[36],41.13%
same,Activity,[37],29.57%
same,Activity,[38],41.45%
same,Activity,[39],10.01%
same,Activity,[40],25.49%
same,IC50,[5],28.9 µM
same,Activity,[41],inactive
same,Activity,[42],Dose-dependent effect
COc1ccc2cc3[n+](cc2c1OCCCCCCCCCCCCO[N+](=O)[O-])CCc1cc2c(cc1-3)OCO2,IC50,[3],2.52 µM
same,Activity,[32],Active
